Screens (PubChem BioAssay)
Sampled rows, rich in hits. Any-hit rate of the full collection: about 2.9%.
proKLK7 act: activates the human kallikrein-7 zymogen; purified proKLK7, EDANS-DABCYL substrate fluorescence; 100% is mature enzyme control, 0% vehicle; activation, % at 7 µM; AID 652039; P49862; actives 0.9% (n = 370,000);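 active = activation above the mean of all tested compounds plus 3 SD, computed per campaign excluding outliers beyond control limits, cut at about 13% in these data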
Target sequence (P49862 whole entry, looked up): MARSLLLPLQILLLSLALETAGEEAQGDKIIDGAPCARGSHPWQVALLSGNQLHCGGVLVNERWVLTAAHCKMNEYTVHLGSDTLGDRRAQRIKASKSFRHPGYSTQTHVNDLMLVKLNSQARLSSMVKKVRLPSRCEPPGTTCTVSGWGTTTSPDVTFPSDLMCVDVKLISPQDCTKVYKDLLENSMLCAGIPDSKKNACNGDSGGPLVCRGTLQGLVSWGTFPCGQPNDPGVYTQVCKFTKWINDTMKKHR
Wee1 stabilizer: blocks degradation of human Wee1 kinase | reporter increase, % at 5 µM | HeLa Luc-Wee1K328M stability, luciferase luminescence; 100% = proteasome inhibitor MG132 effect | actives 1.2% (n = 220,000) | P30291;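 active = activation above the mean of all tested compounds plus 3 SD, set per screening run, cut at about 8.8% in these data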;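 note: cells exposed to compound for 20 h before luminescence read; 0% = DMSO alone and 100% = MG132 at 30 µM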
RanGTP-Imp inh: disruptors of Ran-importin-beta complex formation – biochemical, FRET, CFP-Ran, YFP-importin-beta, homogeneous, primary screen; cell-free CFP-Ran/YFP-importin-beta FRET ratio; inhibition, % (concentration not given with the values); actives 1.1% (n = 300,000);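 active = more than half of the replicate wells show a fall in the fluorescence ratio signal beyond about 16%, limit read from the data, passing the limit was not always enough; inconclusive = exactly half of the replicate wells pass the set limit; inactive = fewer than half of replicates pass the limit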;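 note: 0% = DMSO wells and 100% = Ran loaded with GDP instead of GTP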
AI-2 QS mod: modulates the Vibrio harveyi AI-2 quorum sensing system. AID 2094. activity change, % at 7.5 µM. Vibrio harveyi JMH597 AI-2 luminescence/OD600 ratio, 9 h; stronger effect = lower value; strain lacks LuxN and CqsS sensors; 0 = neutral-control median. actives 0.4% (n = 300,000); in the data active = activity change below about -75%, passing the limit was not always enough; inconclusive = no clear call, values can overlap the other calls;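 note: luminescence divided by OD600 gain over 9 h not by final OD600 alone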
Runt-CBFb FRET: inhibitors of human RUNX1 Runt domain binding to CBFb. Q01196+Q13951. Cerulean-Runt/Venus-CBFb FRET ratio 530/480, 1 h. inhibition, % at 20 µM. actives 0.46% (n = 220,000). AID 1496;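 active = inhibition over about 50% at 20 µM in the single-dose screen, limit read from the data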;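 note: 0% = DMSO wells and 100% = excess unlabeled CBFb competitor control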
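Assay system: Cerulean-tagged RUNX1 Runt domain (FRET donor) fusion protein / Amount: 100 nM each of Venus-CBFb and Cerulean-Runt domain / Medium: Tris buffer pH 7.5 with salts and BSA / Also added: Venus-CBFb 100 nM / Schedule: 1 h complex formation plus 1 h compound treatment, room temperature / Signal: FRET fluorescence / Read-out: loss of energy transfer signal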
Runt-SMMHC FRET: blocks binding of human RUNX1 Runt domain to CBFb-SMMHC | Q01196+Q13951 | Cerulean-Runt/Venus-CBFb-SMMHC FRET ratio 530/480, 1 h | inhibition, % at 20 µM | actives 0.74% (n = 220,000) | AID 1434;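 active = mean inhibition across duplicate retests at 20 µM reaching about 50%, limit read from the data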;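 note: 0% = DMSO wells and 100% = wells with excess untagged CBFb-SMMHC; inhibitors lower the FRET ratio by blocking Runt binding to CBFb-SMMHC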
proKLK7 act conf: proKLK7 activation, confirmation; shares compounds with proKLK7 act; purified proKLK7, EDANS-DABCYL substrate fluorescence; scaled: vehicle 0, mature enzyme 100; activation, % at 7 µM; actives 68% (n = 3,200); AID 686949;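 active = activation, as change over the incubation, above the mean of all tested compounds plus 3 SD, cut at about 13% in these data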
EDANS interfere: optically interferes with EDANS-DABCYL signal, flagging KLK7 hits; shares compounds with proKLK7 act; EDANS-DABCYL substrate fluorescence interference, no enzyme, 4 h; solvent 0%, active enzyme control 100%; activation, % at 7 µM; actives 80% (n = 3,200); AID 686952;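 active = activation above the all-compound mean plus 3 SD, ignoring values outside control-based bounds, cut at about 4.8% in these data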;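 note: value is the 4 h activation minus the activation read at time zero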
The depositor's hits bear a star; ? = inconclusive; · = not tested or not shown.

SMILES | proKLK7 act | Wee1 stabilizer | RanGTP-Imp inh | AI-2 QS mod | Runt-CBFb FRET | Runt-SMMHC FRET | proKLK7 act conf | EDANS interfere
CN1C(=O)c2cccc3c(S(=O)(=O)N4CCCC4C(=O)O)ccc1c23 (configuration not stated) | 17* | · | 8 | 19 | · | · | 42* | 46*
Cn1cc(C2NC(=O)c3ccccc3N2)c2ccccc21 (configuration not stated) | 0 | · | · | · | · | · | · | ·
CCOC(=O)CSc1nc2nc(Cl)c(Cl)nc2[nH]1 | 36* | · | · | · | · | · | 30* | 31*
Cc1ccc(C)c(N2N=C(C(=O)OCC(=O)N(C)c3ccccc3)CCC2=O)c1 | 0 | · | · | · | · | · | · | ·
O=c1cc(C(F)(F)F)nc(-c2cccnc2)[nH]1 | 0 | 3 | -2 | 37 | 0 | 0 | · | ·
O=C(Nc1ccc2nsnc2c1)NC1CCCCC1 | 21* | 5 | 3 | 29 | 2 | 6 | 28* | 29*
CCCCc1cc(=O)oc2cc(C)cc(OCC(=O)O)c12 | 12 | -1 | 0 | 2 | -1 | 2 | · | ·
CNC(=S)NNC(=O)c1cccn(Cc2cccc(Cl)c2)c1=O | 15* | -1 | 2 | 20 | · | 4 | 30* | 34*
COc1cc(/C=C/C(=O)OCC(=O)NCc2ccco2)ccc1O | -1 | · | ? | 4 | · | · | · | ·
CCOC(=O)C1(CCOc2ccccc2)CCN(Cc2ccc(O)c(OCC)c2)CC1 | -1 | · | -1 | 13 | · | · | · | ·
CCCCn1c(N)c(N(CC(C)C)C(=O)C2CCCO2)c(=O)[nH]c1=O (configuration not stated) | 0 | · | -2 | 18 | · | · | · | ·
C/C(=N\NC(=O)c1ccncc1)c1cc2ccccc2oc1=O | 0 | 3 | 5 | -12 | -1 | -2 | · | ·
N#Cc1ccc2[nH]c(CO)c(-c3ccccc3)c2c1 | -1 | · | 3 | 15 | · | · | · | ·
CCOC(=O)N1CCN(C2=Nc3cccc4cccc2c34)CC1 | 55* | 3 | -1 | 30 | -8 | -85 | 18* | 28*
CC(=O)c1ccc(-c2ccc(C(=O)N(C)Cc3nc4ccccc4c(=O)[nH]3)o2)cc1 | 26* | · | · | · | · | · | -2 | -12
COc1cc(/C=N/N2CCN(C3c4ccccc4-c4ccccc43)CC2)cc(OC)c1OC | 0 | -2 | 4 | 12 | -2 | 2 | · | ·
COCCCn1c(C(=O)N2CCOCC2)cc2c(=O)n3ccccc3nc21 | 47* | · | 0 | 4 | · | · | 72* | 80*
C[C@H](O)[C@@H]1C(=O)N2CCc3c([nH]c4ccccc34)[C@@H]2C[C@@H]1N(C)Cc1ccc2c(c1)OCO2 | 26* | · | · | · | · | · | 4 | 3
CCc1c(-c2ccccc2Br)ncn1CCc1ccccc1OC | 1 | · | · | · | · | · | · | ·
COC(=O)c1cc(S(=O)(=O)NCc2ccc3c(c2)OCO3)cn1C | 0 | · | 1 | 20 | · | · | · | ·
COC(=O)c1cc(=O)c2cccc(OC)c2[nH]1 | 196* | -1 | 0 | 16 | 4 | 5 | 77* | 77*
COc1ccc2oc(-c3ccccc3)cc(=O)c2c1 | 14* | · | · | · | · | · | -34 | -29
Cn1cnnc1SCc1ccc(C(=O)N/N=C(/CCC(=O)O)c2ccc(C(C)(C)C)cc2)cc1 | 1 | · | · | · | · | · | · | ·
COc1ccc(S(=O)(=O)N(C(=O)c2ccco2)c2cc3sc(=O)oc3c3ccccc23)cc1 | -1 | -1 | 4 | 1 | 9 | 43 | · | ·
NC(=O)c1cc(NC(=O)COC(=O)CCCN2C(=O)c3cccc4cccc(c34)C2=O)cc(C(N)=O)c1 | 3 | · | · | · | · | · | · | ·
SMILES | proKLK7 act | Wee1 stabilizer | RanGTP-Imp inh | AI-2 QS mod | Runt-CBFb FRET | Runt-SMMHC FRET | proKLK7 act conf | EDANS interfere
CCCCn1c(SCC(=O)Nc2ccc(OC)cc2)nc2ccc(N3CCOCC3)cc2c1=O | 17* | -1 | -1 | 16 | 10 | 1 | -5 | -4
CCOC(=O)C1CCCN(C(=O)Cn2nc(C)n3c(cc4c(OC)cccc43)c2=O)C1 (configuration not stated) | 18* | · | -1 | 9 | · | · | 8 | 6.4*
O=C(Nc1nccs1)c1cc(N2CCOCC2)nc2ccccc12 | 18* | -1 | 3 | 47 | -3 | -8 | 14* | 12*
CN(C)c1ccc(C2Nc3ccccc3C(=O)N2NS(C)(=O)=O)cc1 (configuration not stated) | 22* | · | 6 | 9 | · | · | 5 | 5.9*
CN1CCc2c(sc(/N=C/c3c[nH]c4ccccc34)c2C#N)C1 | 1 | 4 | 4 | 8 | 50 | 3 | · | ·
C[C@@H]1ON(C)[C@H]2C[C@H]3c4cc(-c5ccc(F)cc5)ccc4CCN3C[C@@H]12 | 1 | · | · | · | · | · | · | ·
S=C(NCCCN1CCOCC1)NC1CCCC1 | 0 | -2 | · | 8 | -2 | 2 | · | ·
O=C(O)c1cc2c(ccc3ccccc32)oc1=O | 34* | 5 | 0 | 71 | 12 | 11 | 41* | 42*
COc1cc(/C=N/NC(=O)CCn2nnc3ccccc32)ccc1O | -1 | 4 | -1 | -3 | 0 | -1 | · | ·
O=C(O)CSc1cccc2cccnc12 | -4 | 2 | -3 | 27 | 3 | -8 | · | ·
Nc1cc(C(=O)O)c(Oc2ccc(Cl)cc2Cl)cc1C(=O)O | 26* | 1 | -1 | 15 | 1 | 1 | 57* | 51*
O=C(O)c1cc2cccc(S(=O)(=O)N3CCOCC3)c2cc1O | 14* | 3 | -6 | 2 | -13 | -52 | 70* | 72*
C=CS(=O)(=O)c1c2cc(OC)ccc2nc2ccc(OC)cc12 | 22* | · | · | · | · | · | -36 | -29
COc1ccc2c(c1)C(=O)CC(O)(C(F)F)O2 (configuration not stated) | 45* | 9.8* | 1 | 6 | 3 | -2 | 40* | 33*
Nn1c(SCC(=O)Nc2ccc(OCc3ccccc3)cc2)nnc1-c1cc(-c2ccccc2)n[nH]1 | 0 | · | · | · | · | · | · | ·
COc1cccc(NC(=O)N2CCCC2C(=O)NCc2ccccc2)c1 (configuration not stated) | -1 | -2 | 1 | 17 | -2 | 0 | · | ·
CC(C)(C)c1ccc(NC(=O)CSc2n[nH]c(=O)n2C2CC2)cc1 | 0 | · | · | · | · | · | · | ·
COc1ccccc1NC(=O)CSc1nc2c(sc3ccccc32)c(=O)n1CCN(C)C | 16* | -1 | -5 | 12 | 7 | 7 | 1 | -2
Cc1ccc(N=Cc2nc(-c3ccc(C)cc3)oc2O)cc1 | -5 | 2 | 8 | 26 | -14 | -16 | · | ·
O=C(O)c1cc(-c2ccco2)nc2ccccc12 | 21* | -1 | -3 | 14 | 17 | 15 | 16* | 16*
